Measured values reported in ChEMBL document CHEMBL4433211, “Discovery of the First-in-Class GSK-3β/HDAC Dual Inhibitor as Disease-Modifying Agent To Combat Alzheimer's Disease” (ACS Med Chem Lett, 2019).
Activity calls are given as the source filed them.

Legend:
Histone deacetylase 1 = Histone deacetylase 1 (Homo sapiens, UniProt Q13547); assay: Inhibition of human recombinant his tagged HDAC1 expressed in baculovirus infected […] insect cells up to 30 uM using tertbutyloxycarbonyl (Boc)-(Ac)-Lys-7-amino-4-methylcoumarin as substrate incubated for 1 hr by fluorescence based assay
Sequence of Histone deacetylase 1 (Q13547 whole entry): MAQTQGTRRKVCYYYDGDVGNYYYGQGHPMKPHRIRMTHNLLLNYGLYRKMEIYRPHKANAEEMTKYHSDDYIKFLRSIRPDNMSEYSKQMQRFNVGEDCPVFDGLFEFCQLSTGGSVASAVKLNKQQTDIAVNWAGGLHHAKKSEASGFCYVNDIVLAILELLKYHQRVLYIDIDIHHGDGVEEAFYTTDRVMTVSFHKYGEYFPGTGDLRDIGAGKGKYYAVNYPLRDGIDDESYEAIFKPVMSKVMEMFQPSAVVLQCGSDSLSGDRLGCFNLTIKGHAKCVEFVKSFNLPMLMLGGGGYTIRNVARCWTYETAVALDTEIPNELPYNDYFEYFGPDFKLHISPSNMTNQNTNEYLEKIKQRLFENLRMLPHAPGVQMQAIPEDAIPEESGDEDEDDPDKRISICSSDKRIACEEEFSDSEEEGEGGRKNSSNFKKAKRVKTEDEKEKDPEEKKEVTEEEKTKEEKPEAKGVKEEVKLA

SH-SY5Y [1] = assay: Synergistic neuroprotective activity against H2O2-induced cell death in human SH-SY5Y cells at 0.1 uM incubated for 24 hrs in presence of verinostat by MTS assay; assay type: functional, cell-based
Outline: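 SH-SY5Y cells challenged 24 h with H2O2 (25 and 50 μM) in presence of compounds (0.1–10 μM), alone or as a two-compound combination; viability by MTS assay as % of control.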

[2] = biological target: T1, Glycogen synthase kinase-3 beta (Homo sapiens, UniProt P49841); assay: Inhibition of GSK3beta in human SH-SY5Y cells assessed as reduction in copper-induced tau hyperphosphorylation at 10 uM preincubated for 1 hr followed by copper addition and measured after 26 hrs by ELISA; assay type: cell-based; settings: in the assay text read “16 hrs” for “26 hrs”
Outline: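 Differentiated SH-SY5Y cells pretreated 1 h with test agent (LiCl 10 mM reference; compounds 10 μM), then copper 400 μM for 16 h; cells scraped, phospho-tau quantified by immunoenzymatic assay at 450 nm; mean ± SEM.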
Target sequence in this assay (P49841 whole entry, looked up): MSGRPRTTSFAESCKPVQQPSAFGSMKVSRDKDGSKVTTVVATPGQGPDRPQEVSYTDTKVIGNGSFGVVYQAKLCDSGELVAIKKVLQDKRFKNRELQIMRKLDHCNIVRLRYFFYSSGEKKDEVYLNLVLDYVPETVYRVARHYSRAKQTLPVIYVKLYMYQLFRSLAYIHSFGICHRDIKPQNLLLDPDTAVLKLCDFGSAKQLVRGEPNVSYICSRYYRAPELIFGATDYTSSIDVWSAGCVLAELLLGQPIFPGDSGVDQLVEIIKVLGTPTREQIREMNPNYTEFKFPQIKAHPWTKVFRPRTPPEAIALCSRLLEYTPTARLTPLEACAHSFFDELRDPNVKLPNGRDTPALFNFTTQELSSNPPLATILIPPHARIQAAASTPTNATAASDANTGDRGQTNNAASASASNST

SH-SY5Y [3] = assay: Induction of neurogenesis in human SH-SY5Y cells assessed as upregulation of N-myc mRNA at 10 uM incubated for 24 hrs by RT-PCR analysis; assay type: functional, cell-based
Outline: (§1)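 SH-SY5Y cells treated 24 h (10 μM, or 1 μM for one parent compound; retinoic acid positive control); GAP43, N-myc and MAP-2 mRNA measured by RT-PCR, expressed as fold of control.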

SH-SY5Y [4] = assay: Induction of neurogenesis in human SH-SY5Y cells assessed as stimulation of neurite outgrowth at 10 uM incubated for 72 hrs by phase contrast microscopic analysis; assay type: functional, cell-based
Outline: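 SH-SY5Y cells treated 72 h at 10 μM, retinoic acid (10 μM) as positive control; neurite-bearing cells scored from images taken at 20× magnification.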

[5] = biological target: Histone deacetylase (Homo sapiens) (UniProt Q13547+O15379+Q9UBN7+Q92769+Q9UQL6+Q8WUI4+Q9BY41+Q96DB2+P56524+Q9UKV0+Q969S8); assay: Synergistic inhibition of HDAC in human SH-SY5Y cells assessed as increase in acetylation of alpha-tubulin incubated for 30 hrs in presence of verinostat by Western blot analysis; assay type: cell-based
Microglia [6] = assay: Immunomodulatory activity in LPS treated Wistar rat primary microglial cells assessed as effect on TREM2 expression level at 5 to 50 uM incubated for 24 hrs by western blot analysis; assay type: functional, cell-based
Outline: (§2)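 Primary microglial cells treated 24 h with LPS in presence or absence of test compound; NOS2, MRC1 and TREM2 protein assessed by Western blot, normalized to GAPDH.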

SH-SY5Y [7] = assay: Induction of neurogenesis in human SH-SY5Y cells assessed as upregulation of MAP-2 mRNA at 10 uM incubated for 24 hrs by RT-PCR analysis; assay type: functional, cell-based; outline: as §1
[8] = biological target: T2, Protein deacetylase HDAC6 (Homo sapiens) (UniProt Q9UBN7); assay: Inhibition of human recombinant his tagged HDAC6 expressed in baculovirus infected […] insect cells up to 30 uM using batcp as substrate incubated for 1 hr by fluorescence based assay
T2 sequence (whole entry): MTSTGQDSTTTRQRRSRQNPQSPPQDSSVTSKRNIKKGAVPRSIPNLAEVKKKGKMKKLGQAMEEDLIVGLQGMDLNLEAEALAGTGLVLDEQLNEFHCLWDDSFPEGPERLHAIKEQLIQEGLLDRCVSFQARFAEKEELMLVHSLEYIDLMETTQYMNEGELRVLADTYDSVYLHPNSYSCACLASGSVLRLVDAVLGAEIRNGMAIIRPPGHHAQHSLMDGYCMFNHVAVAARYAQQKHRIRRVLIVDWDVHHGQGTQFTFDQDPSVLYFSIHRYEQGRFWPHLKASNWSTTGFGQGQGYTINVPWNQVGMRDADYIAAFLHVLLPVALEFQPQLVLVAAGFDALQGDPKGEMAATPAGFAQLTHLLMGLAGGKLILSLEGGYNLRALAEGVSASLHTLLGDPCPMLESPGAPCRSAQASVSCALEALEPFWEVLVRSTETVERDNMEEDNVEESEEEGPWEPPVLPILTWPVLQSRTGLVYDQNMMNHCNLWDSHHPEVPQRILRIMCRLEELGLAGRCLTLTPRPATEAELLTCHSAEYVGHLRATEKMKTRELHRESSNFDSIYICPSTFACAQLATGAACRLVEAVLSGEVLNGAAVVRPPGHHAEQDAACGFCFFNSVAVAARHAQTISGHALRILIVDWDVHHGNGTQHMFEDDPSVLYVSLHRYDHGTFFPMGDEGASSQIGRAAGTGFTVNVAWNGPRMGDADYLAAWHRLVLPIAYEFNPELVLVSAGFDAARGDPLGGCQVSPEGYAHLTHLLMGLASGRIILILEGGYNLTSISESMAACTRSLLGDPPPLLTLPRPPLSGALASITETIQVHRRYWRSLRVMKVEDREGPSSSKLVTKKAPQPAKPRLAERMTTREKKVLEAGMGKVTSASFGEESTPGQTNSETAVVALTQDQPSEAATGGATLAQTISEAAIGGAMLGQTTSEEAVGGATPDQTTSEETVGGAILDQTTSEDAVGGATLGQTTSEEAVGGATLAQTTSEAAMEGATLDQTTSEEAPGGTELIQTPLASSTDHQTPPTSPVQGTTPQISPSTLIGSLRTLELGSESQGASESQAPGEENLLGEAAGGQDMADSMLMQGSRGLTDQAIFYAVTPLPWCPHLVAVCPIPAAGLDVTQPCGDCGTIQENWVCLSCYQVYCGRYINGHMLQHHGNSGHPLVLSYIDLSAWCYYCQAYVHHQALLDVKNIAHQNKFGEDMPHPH

[9] = tested on: Cerebellar granule neurone; assay: Neuroprotective activity against 6-OHDA-induced cell death in Wistar rat primary cerebellar granule neurons at 20 uM preincubated for 6 hrs followed by 6-OHDA addition and measured after 24 hrs in presence of in presence of 5 uM verinostat by MTT assay; assay type: functional, cell-based
Outline: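 Primary differentiated cerebellar granule neurons challenged with 6-OHDA with or without test compound; viability assessed; mean ± SE of at least 3 experiments in quadruplicate, one-way ANOVA with Bonferroni post hoc test.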

[10] = biological target: T1, Glycogen synthase kinase-3 beta; assay: Inhibition of human recombinant GSK3beta using GSM as substrate incubated for 30 mins by luminescence based assay
Target sequence in this assay (P49841 whole entry): as the sequence (P49841 whole entry, looked up) above

Microglia [11] = assay: Immunomodulatory activity in LPS treated Wistar rat primary microglial cells assessed as decrease in MRC1 expression level at 5 to 50 uM incubated for 24 hrs by western blot analysis; assay type: functional, cell-based; outline: as §2
SH-SY5Y [12] = assay: Induction of neurogenesis in human SH-SY5Y cells assessed as upregulation of GAP43 mRNA at 10 uM incubated for 24 hrs by RT-PCR analysis; assay type: functional, cell-based; outline: as §1
Microglia [13] = assay: Immunomodulatory activity in LPS treated Wistar rat primary microglial cells assessed as decrease in NOS2 expression level at 5 to 50 uM incubated for 24 hrs by western blot analysis; assay type: functional, cell-based; outline: as §2
SH-SY5Y [14] = assay: Induction of neurogenesis in human SH-SY5Y cells assessed as upregulation of N-myc mRNA at 1 uM incubated for 24 hrs by RT-PCR analysis; assay type: functional, cell-based; outline: as §1
SH-SY5Y [15] = assay: Induction of neurogenesis in human SH-SY5Y cells assessed as upregulation of MAP-2 mRNA at 1 uM incubated for 24 hrs by RT-PCR analysis; assay type: functional, cell-based; outline: as §1
[16] = biological target: T1, Glycogen synthase kinase-3 beta; assay: Inhibition of human recombinant GSK3beta up to 50 uM using GSM as substrate incubated for 30 mins by luminescence based assay
Target sequence in this assay (P49841 whole entry, looked up): as the sequence (P49841 whole entry, looked up) above

SH-SY5Y [17] = assay: Induction of neurogenesis in human SH-SY5Y cells assessed as upregulation of GAP43 mRNA at 1 uM incubated for 24 hrs by RT-PCR analysis; assay type: functional, cell-based; outline: as §1
SH-SY5Y [18] = assay: Cytotoxicity against human SH-SY5Y cells at 10 uM incubated for 24 hrs by MTS assay; assay type: cell-based
Outline: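 SH-SY5Y cells exposed to test compound for 24 h at 37 °C; viability read by MTS assay and expressed as % of untreated control.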

O=C1NC(=O)c2ccccc21 [PHTHALIMIDE]
inactive: inhibition (Histone deacetylase 1) | Activity (SH-SY5Y [1]) | Activity (SH-SY5Y [3]) | inhibition [5] | Activity (Microglia [6]) | inhibition [8]
20.2 µM: IC50 [10]
active: inhibition [2] | Activity (SH-SY5Y [4]) | Activity (SH-SY5Y [7]) | Activity [9] | Activity (Microglia [11]) | Activity (SH-SY5Y [12]) | Activity (Microglia [13])

O=C(CCCCCCC(=O)Nc1ccccc1)NO [VORINOSTAT]
inactive: Activity (Microglia [6]) | inhibition [16]
Toxic: Activity (SH-SY5Y [18])
active: Activity (SH-SY5Y [14]) | inhibition [2] | Activity (SH-SY5Y [15]) | Activity (Microglia [11]) | Activity (SH-SY5Y [17]) | Activity (Microglia [13])
